In ChEMBL document CHEMBL5614410, “Design, Synthesis, and Evaluation of p53Y220C Acetylation Targeting Chimeras (AceTACs)” (J Med Chem, 2024):
Active and inactive are the calls of the source. The rule behind the calls is not given here.

Legend:
[1] = tested on: CREB-binding protein/Histone acetyltransferase p300/Cellular tumor antigen p53 (Homo sapiens), P04637+Q09472+Q92793 [Y220C]; test: AceTAC activity at FLAG-tagged p53Y220C mutant (unknown origin) expressed in human NCI-H1299 cells expressing p300/CBP assessed as increase in p53 acetylation at lysine 382 residue at 10 uM incubated for 24 hrs by western blot analysis relative to control; assay type: cell-based
In short: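 NCI-H1299 (p53Y220C) cells were treated at 0.1–10 μM (0.1, 0.3, 1, 3 or 10 μM) for 24 h. Lysates were Western blotted for p53 and p53K382ac, with vinculin as loading control. p53K382ac was normalised to total p53Y220C and quantified from two or three independent experiments.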

NCI-H1299 = test: Inhibition of colony formation in human NCI-H1299 cells expressing p53Y220C mutant at 1 uM incubated for 14 days by crystal violet staining based analysis; assay type: functional, cell-based; conditions: time 14.0 day
In short: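 Clonogenic assay in NCI-H1299 (p53Y220C) cells exposed to DMSO or 1, 3 or 10 μM for 14 days. Colonies were fixed and stained with crystal violet. Images are representative of two independent experiments.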

[2] = tested on: CREB-binding protein/Histone acetyltransferase p300/Cellular tumor antigen p53 (Homo sapiens), P04637+Q09472+Q92793 [Y220C]; test: AceTAC activity at FLAG-tagged p53Y220C mutant (unknown origin) expressed in human NCI-H1299 cells expressing p300/CBP and transfected with control siRNA assessed as increase in p53 acetylation at lysine 382 residue at 1 to 10 uM incubated for 24 hrs by western blot analysis; assay type: cell-based; conditions: dose 1-10 µM
In short: (§1)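 NCI-H1299 cells stably expressing p53Y220C were given control or p300 siRNA, then treated at 0, 1 or 10 μM for 24 h. Lysates were Western blotted for p53 and p53K382ac. The acetylation level was normalised to vinculin and quantified from two independent experiments.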

[3] = tested on: CREB-binding protein/Histone acetyltransferase p300/Cellular tumor antigen p53 (Homo sapiens), P04637+Q09472+Q92793 [Y220C]; test: AceTAC activity at FLAG-tagged p53Y220C mutant (unknown origin) expressed in human NCI-H1299 cells expressing p300/CBP and transfected with p300 siRNA assessed as increase in p53 acetylation at lysine 382 residue at 1 to 10 uM incubated for 24 hrs by western blot analysis; assay type: cell-based; conditions: dose 1-10 µM; in short: as §1
[4] = tested on: CREB-binding protein/Histone acetyltransferase p300/Cellular tumor antigen p53 (Homo sapiens), P04637+Q09472+Q92793 [Y220C]; test: Induction of interaction between FLAG-tagged p53Y220C mutant (unknown origin) and p300/CBP expressed in human NCI-H1299 cells at 10 uM pretreated for 2 hrs with p53Y220C mutant binder, PK9328 followed by incubation with compound for 18 hrs by co-immunoprecipitation analysis; assay type: cell-based
In short: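 NCI-H1299 (p53Y220C) cells were pretreated for 2 h with a 10 μM p53Y220C binder or a 10 μM p300 binder, then given compound at 3 μM for 18 h. p53-FLAG pull-down was followed by Western blot analysis.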

[5] = tested on: CREB-binding protein/Histone acetyltransferase p300/Cellular tumor antigen p53 (Homo sapiens), P04637+Q09472+Q92793 [Y220C]; test: AceTAC activity at FLAG-tagged p53Y220C mutant (unknown origin) expressed in human NCI-H1299 cells expressing p300/CBP assessed as increase in p53 acetylation at lysine 382 residue at 10 uM pretreated for 2 hrs with p53Y220C mutant binder, PK9328 followed by incubation with compound for 18 hrs by western blot analysis; assay type: cell-based
[6] = tested on: CREB-binding protein/Histone acetyltransferase p300/Cellular tumor antigen p53 (Homo sapiens), P04637+Q09472+Q92793 [Y220C]; test: AceTAC activity at FLAG-tagged p53Y220C mutant (unknown origin) expressed in human NCI-H1299 cells expressing p300/CBP assessed as upregulation of p21 mRNA expression at 3 uM incubated for 24 hrs by RT-qPCR analysis; assay type: cell-based
In short: (§2)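 NCI-H1299 p53Y220C cells were treated with DMSO or compound at 3 μM for 24 h. mRNA of p53-target genes was measured by RT-qPCR, normalised to GAPDH and expressed relative to DMSO control. Values are mean ± SD of three independent experiments.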

[7] = tested on: CREB-binding protein/Histone acetyltransferase p300/Cellular tumor antigen p53 (Homo sapiens), P04637+Q09472+Q92793 [Y220C]; test: AceTAC activity at FLAG-tagged p53Y220C mutant (unknown origin) expressed in human NCI-H1299 cells expressing p300/CBP assessed as downregulation of SLC7A11 mRNA expression at 3 uM incubated for 24 hrs by RT-PCR analysis; assay type: cell-based; in short: as §2
NUGC-3 = test: Antiproliferative activity against human NUGC-3 cells harboring p53Y220C mutant assessed as inhibition of cell growth incubated for 72 hrs by WST-8 assay; assay type: functional
In short: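 BxPC3 or NUGC-3 cells were treated with DMSO or compound over a concentration range for 72 h before the viability read-out. Values are mean ± SD of technical triplicates from three biological experiments.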

[8] = tested on: CREB-binding protein/Histone acetyltransferase p300/Cellular tumor antigen p53 (Homo sapiens), P04637+Q09472+Q92793 [Y220C]; test: AceTAC activity at p53Y220C mutant in human BXPC-3 cells expressing p300/CBP assessed as increase in p53 acetylation at lysine 382 residue incubated for 24 hrs by western blot analysis; assay type: cell-based; conditions: dose 1-10 µM
In short: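 BxPC3 or NUGC-3 cells, which express p53Y220C endogenously, were treated with DMSO or compound at 1, 3 or 10 μM for 24 h. Lysates were Western blotted for p53 and p53K382ac, with vinculin as loading control. Representative of two independent experiments.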

[9] = Cytotoxicity against human U2OS cells harboring wild type p53 assessed as inhibition of cell growth at 10 uM incubated for 72 hrs by WST-8 assay; assay type: toxicity, cell-based
In short: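 U2OS (WT p53) or normal prostate PNT2 cells were treated for 72 h at the indicated concentrations. Viability is mean ± SD of technical triplicates from two biological experiments.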

In the case of `CCn1c2ccc(CNCCOCCOCCOCCC(=O)NCCOc3ccc(CCc4nc5cc(-c6c(C)noc6C)ccc5n4CCN4CCOCC4)cc3F)cc2c2ccc(-c3cc(C)cs3)cc21`, the Activity [1] is reported as 235%, the inhibition (NCI-H1299) is reported as “Active” and the Activity [2] is reported as “Active”. For the same compound, the Activity [3] was “inactive”, the Activity [4] was “inactive” and the Activity [5] was “inactive”. The Activity [6] was “Active”, the Activity [7] was “Active” and the GI50 (NUGC-3) was 1830 nM. The Activity [8] was “Dose-Dependent Effect” and the inhibition at 72 h, 10 µM [9] was 30%.
